These results are taken from publication PMC10558795 (Redox Biology, 2023).

The test system of series [1] is NQO1-YFP H1299 cells. Nature of the series: Cell viability. In kind it is cell-based, human. The following applies: Homo sapiens, NCI-H1299, read-out: Cell viability (IC50, μM). Summed up: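 NQO1-YFP H1299 reporter cells (YFP in NQO1 intron 1, constitutive mCherry) were seeded 1000/well in 384-well plates and cultured overnight. Primary screen: 1 μM compound in 0.1% DMSO, one well each, with CDDO 200 nM and 0.1% DMSO controls. Retests used 10-point serial dilutions from 10 µM in triplicate, with brusatol control. Imaged at 0, 24, 48, 64 h (YFP = NRF2 activity, mCherry = viability); IC₅₀ by curve fit.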

The subject of series [2] is KYSE180 cells. The series can be described thus: High-content cytotoxicity screen. In kind it is cell-based, human. The following applies: Homo sapiens, KYSE-180, 72 h, read-out: Cell proliferation (IC50, μM). In a few lines: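 Cells were seeded at 1200/well in 384-well plates and cultured overnight. Test compound was added at […] serial dilution from 10 µM, in triplicate, for 3 days. Controls were 0.1% DMSO (negative), 30 µM benzethonium chloride and 0.1% Triton X-100 added just before staining (positive). Cells were stained with 0.5 µg/ml Hoechst and 100 nM YOYO1, four 4× images per well. Normalized total-cell and dead-cell percentages were fitted for IC₅₀.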

For series [3], the system named is NRF2 and NQO1 expression in NRF2^Mut-KYSE70 cells. Nature of the series: Western blotting of NRF2 and NQO1 expression in KYSE70 cells. Conditions: KYSE70 cells. In kind it is cell-based, human. Summed up:
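Nuclear and cytosolic fractions prepared with an extraction kit, or whole-cell lysates in RIPA buffer. Proteins separated by SDS-PAGE, transferred to nitrocellulose, blocked and probed with primary antibody overnight at 4 °C. Chemiluminescence detected on film and quantified by densitometry; band data as mean ± SD, Student's t-test.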
For orientation: In western blotting, separated proteins are transferred to a membrane and probed.

The test system of series [4] is NRF2 and NQO1 expression in NRF2^Mut-KYSE180 cells. Nature of the series: Western blotting of NRF2 and NQO1 expression in KYSE180 cells. In kind it is cell-based, human. Summed up:
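NRF2-mutant KYSE180 cells (37 °C, 5% CO₂) treated with test compound; nuclear and cytosolic fractions prepared with a nuclear extraction kit. Proteins separated by SDS-PAGE onto nitrocellulose, primary antibody overnight at 4 °C, chemiluminescence on film. Bands quantified by densitometry, mean ± SD, Student's t-test.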

Series [5] concerns the target NRF2 ubiquitination (KYSE180) (Homo sapiens, UniProt Q16236, D77V). Nature of the series: NRF2-IP and ubiquitin western blotting in KYSE180 cells. It is filed as cell-based. The following applies: NRF2^Mut-KYSE180; PYR 10 μM, MIT 20 nM; presence or absence of MG132. Summed up: (§1)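 Cells treated with test compound, then with or without MG132 (10 μM), lysed in RIPA buffer. Lysate precleared on protein G agarose 1 h at 4 °C, then incubated with 1 μg anti-NRF2 antibody overnight at 4 °C with rotation. Immunocomplexes captured on protein G agarose 1.5 h at 4 °C, washed, boiled in 2X SDS loading buffer at 95 °C for 5 min, and immunoblotted for ubiquitin.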

Series [6] concerns the target NRF2 ubiquitination (KYSE450) (Homo sapiens, UniProt Q16236). The series can be described thus: NRF2-IP and ubiquitin western blotting in KYSE450 cells. The following applies: NRF2^WT-KYSE450; PYR 10 μM, MIT 20 nM; only in the presence of MG132. In kind it is cell-based. In a few lines: as §1
Series [7] relates to mouse NRF2 target genes in the esophageal epithelium. Nature of the series: RNAseq of esophageal epithelium of Sox2CreER. In kind it is in vivo. Conditions: PYR given after tamoxifen induction. In a few lines:
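Sox2CreER;LSL-Nrf2^E79Q/+ mice induced with tamoxifen (75 mg/kg/day i.p., 5 days), then dosed orally with test compound in N-methyl-2-pyrrolidone:PEG300 (1:9). Part of forestomach resected at Week 1; esophageal epithelium harvested at sacrifice, Week 3. Total RNA sequenced; data normalized; overall NRF2 target-gene expression calculated at natural log scale.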

For series [8] the following is noted: mice, i.p., cited from earlier work.
For series [9] the following is noted: humans, 50 mg/day, p.o., 3 weeks; cited from earlier work.

Like-named read-outs stand apart in the source and are kept apart here.

In general, Cmax refers to the peak of the concentration-time curve.

Sequence of NRF2 ubiquitination (KYSE180) (Q16236 whole entry D77V): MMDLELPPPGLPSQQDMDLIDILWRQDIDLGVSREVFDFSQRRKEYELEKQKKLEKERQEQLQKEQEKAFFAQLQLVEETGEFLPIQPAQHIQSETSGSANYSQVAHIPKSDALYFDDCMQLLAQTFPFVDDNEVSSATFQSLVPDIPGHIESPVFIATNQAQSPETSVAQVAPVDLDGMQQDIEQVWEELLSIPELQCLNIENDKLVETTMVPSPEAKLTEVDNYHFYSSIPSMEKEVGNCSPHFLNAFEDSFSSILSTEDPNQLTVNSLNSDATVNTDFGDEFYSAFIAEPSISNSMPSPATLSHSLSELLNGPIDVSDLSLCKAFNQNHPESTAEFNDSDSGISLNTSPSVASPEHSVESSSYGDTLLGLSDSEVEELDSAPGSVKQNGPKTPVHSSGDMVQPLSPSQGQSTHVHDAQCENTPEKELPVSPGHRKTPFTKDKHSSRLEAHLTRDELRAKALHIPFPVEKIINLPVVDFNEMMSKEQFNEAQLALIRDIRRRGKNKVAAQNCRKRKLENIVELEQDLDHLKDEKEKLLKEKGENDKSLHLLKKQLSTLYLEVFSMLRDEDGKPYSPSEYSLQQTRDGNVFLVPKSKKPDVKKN
Sequence of NRF2 ubiquitination (KYSE450) (Q16236 whole entry): as the sequence (Q16236 whole entry D77V) above, with V77D counted along it

For the compound `CCc1nc(N)nc(N)c1-c1ccc(Cl)cc1` [PYR, Pyrimethamine], the IC50 is 1.17 µM in [1] and above 10 µM in series [2]. The “Expression of nuclear NRF2 and cytoplasmic NQO1” value in [3] is “inhibited the expression of nuclear NRF2 and cytoplasmic NQO1 in a dose- and time-dependent manner”; in series [4] it was “inhibited the expression of nuclear NRF2 and cytoplasmic NQO1 in a dose- and time-dependent manner”. Moreover, the values for the NRF2 ubiquitination entry in [5] and in [6] were “promoted NRF2 ubiquitination” and “slightly promoted NRF2 ubiquitination”, respectively. The “Overall mRNA expression level of mouse NRF2 target genes in the esophageal epithelium” value in series [7] was “significantly inhibited the overall mRNA expression level”. Besides, the Cmax was 8.04 µM in series [8] (12.5 mg/kg); 18.5 µM in series [8] (25 mg/kg); 35.8 µM in series [8] (50 mg/kg); 28.2 µM in [8] (75 mg/kg); 8.28 µM in series [9].
